Measured values taken from ChEMBL document CHEMBL1153609, “Synthesis and cytotoxic activity of alpha-santonin derivatives” (Eur J Med Chem, 2009).

Key:
PC-3 = assay: Cytotoxicity against human PC3 cells after 72 hrs by MTT assay; type: functional, cell-based; conditions: PC-3, 72 h
How it was run: (§1)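 Cells kept in RPMI-1640 with 10% FBS, 2 mM glutamine, penicillin/streptomycin, at 37 °C under 5% CO2. Seeded at 10^5 cells/well (adherent) or 0.5×10^5 cells/well (suspension). After 24 h, compounds in DMSO (0.09–25 μg/mL) added for 72 h; doxorubicin positive control. Medium then replaced with 0.5 mg/mL MTT for 3 h, formazan dissolved in DMSO, absorbance read at 595 nm as % of control; IC50 derived.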

HL-60 = assay: Cytotoxicity against human HL60 cells after 72 hrs by MTT assay; type: functional, cell-based; conditions: HL-60, 72 h; how it was run: as §1
UACC-257 = assay: Cytotoxicity against human UACC257 cells after 72 hrs by MTT assay; type: functional, cell-based; conditions: UACC-257, 72 h; how it was run: as §1
MDA-MB-435 = assay: Cytotoxicity against human MDA-MB-435 cells after 72 hrs by MTT assay; type: functional, cell-based; conditions: MDA-MB-435, 72 h; how it was run: as §1
SF-295 = assay: Cytotoxicity against human SF295 cells after 72 hrs by MTT assay; type: functional, cell-based; conditions: SF-295, 72 h; how it was run: as §1
A704 = assay: Cytotoxicity against human A704 cells after 72 hrs by MTT assay; type: functional, cell-based; conditions: A704, 72 h; how it was run: as §1
HCT-8 = assay: Cytotoxicity against human HCT8 cells after 72 hrs by MTT assay; type: functional, cell-based; conditions: HCT-8, 72 h; how it was run: as §1
OVCAR-8 = assay: Cytotoxicity against human OVCAR8 cells after 72 hrs by MTT assay; type: functional, cell-based; conditions: OVCAR-8, 72 h; how it was run: as §1
A549 = assay: Cytotoxicity against human A549 cells after 72 hrs by MTT assay; type: functional, cell-based; conditions: A549, 72 h; how it was run: as §1
PBMC = assay: Cytotoxicity against human PBMC cells after 72 hrs by alamar blue assay; type: cell-based
How it was run: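 PBMC came from heparinized blood of healthy non-smoking donors and were isolated by Ficoll-Hypaque density gradient. Cultured in RPMI-1640 with 20% FBS, glutamine and antibiotics, with 2% phytohemagglutinin. Plated at 3×10^5 cells/well; after 24 h, compounds in DMSO (0.09–25 μg/mL) added for 72 h; doxorubicin positive control. Resazurin added 24 h before end; absorbance read at 570 and 595 nm as % of control.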

Compound | IC50 (PC-3) [µM] | IC50 (HL-60) [µM] | IC50 (UACC-257) [µM] | IC50 (MDA-MB-435) [µM] | IC50 (SF-295) [µM] | IC50 (A704) [µM] | IC50 (HCT-8) [µM] | IC50 (OVCAR-8) [µM] | IC50 (A549) [µM] | IC50 (PBMC) [µM]
C=C1C(=O)O[C@H]2[C@H]1CC[C@]1(C)C3(C)C(=O)C=CC231 (some centres not stated) | 5.07 | 2.3 | 4.87 | 4.57 | 2.15 | 3.61 | 1.96 | 3.88 | 14.5 | 13.4
CC(C)=C1CC[C@H]2[C@H](C)C(=O)O[C@@H]2/C1=C\CC(=O)O [ISOFOTOSANTONIC ACID] | > 100 | > 100 | > 100 | > 100 | > 100 | > 100 | > 100 | > 100 | > 100 | –
CC1=C2[C@H]3OC(=O)[C@@H](C)[C@@H]3CC[C@@]2(C)C=CC1=O [SANTONIN] | > 100 | > 100 | > 100 | > 100 | > 100 | > 100 | > 100 | > 100 | > 100 | –
COc1cccc2c1C(=O)c1c(O)c3c(c(O)c1C2=O)C[C@@](O)(C(=O)CO)C[C@@H]3O[C@H]1C[C@H](N)[C@H](O)[C@H](C)O1 [DOXORUBICIN] | 1.32 | 0.04 | 0.6 | 0.96 | 0.48 | 2 | 0.02 | 0.51 | 0.72 | 1.77
CC1=C2[C@H]3OC(=O)[C@](C)([Se]c4ccccc4)[C@@H]3CC[C@@]2(C)C=CC1=O | > 100 | > 100 | > 100 | > 100 | > 100 | > 100 | > 100 | > 100 | > 100 | –
CC(=O)O[C@]1(C)CC[C@H]2[C@H](C)C(=O)O[C@@H]2C2=C(C)[C@@H](O)C[C@H]21 | > 100 | > 100 | > 100 | > 100 | > 100 | > 100 | > 100 | > 100 | > 100 | –
C=C1C(=O)O[C@@H]2C3=C(C)C(=O)C[C@H]3[C@](C)(OC(C)=O)CC[C@@H]12 | 14.4 | 1.6 | 7.76 | 8.84 | 3.06 | 9.24 | 0.36 | 8.67 | 10.2 | 13.5
C=C1C(=O)O[C@@H]2C3=C(C)C(=O)C=C[C@]3(C)CC[C@@H]12 | 13 | 1.14 | 6.05 | 6.74 | 2.7 | 10.1 | 2.92 | 6.94 | 13.4 | 3.23
CC1=C2[C@H]3OC(=O)[C@@H](C)[C@@H]3CC[C@@](C)(O)[C@@H]2C[C@@H]1O | > 100 | > 100 | > 100 | > 100 | > 100 | > 100 | > 100 | > 100 | > 100 | –
C[C@@H]1C(=O)O[C@H]2[C@H]1CC[C@]1(C)C3(C)C(=O)C=CC231 (some centres not stated) [LUMISANTONIN] | 66.5 | 80.2 | > 100 | 91.5 | 68.8 | 85.4 | 59.2 | 49.8 | 69.4 | –
CC(=O)O[C@]1(C)CC[C@H]2[C@H](C)C(=O)O[C@@H]2C2=C(C)C(=O)C[C@H]21 | > 100 | > 100 | > 100 | > 100 | > 100 | > 100 | > 100 | > 100 | > 100 | –
CC1=C2[C@H]3OC(=O)[C@@H](C)[C@@H]3CC[C@@](C)(O)[C@@H]2CC1=O | > 100 | > 100 | > 100 | > 100 | > 100 | > 100 | > 100 | > 100 | > 100 | –
